ChEMBL document CHEMBL5058577, “EUbOPEN Chemogenomics Library 2 (Multiplex)” (2022)

Test system: Fibroblast
Experiment: Multiplex assay against human fibroblast
Assay type: toxicity, cell-based
In short: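 At seeding, live cells were stained with Hoechst33342, BioTracker Green Microtubule Cytoskeleton Dye, MitoTracker Red and Annexin V Alexa Fluor 680. After compound addition they were imaged on a CQ1 microscope at 37°C and 5% CO2, and CellPathfinder machine-learning gating sorted them into Hoechst high-intensity objects or normal cells, with normal cells further split into healthy, pyknosed or fragmented nuclei and pyknosed cells into mitotic or apoptotic. Tubulin, mitochondrial-mass and membrane-permeability phenotypes are given as per cents of cells with healthy nuclei.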

[1] = 12 h, 1 µM, compound concentration 1 uM, replicate 1
[2] = 12 h, 1 µM, compound concentration 1 uM, replicate 2
[3] = 12 h, 10 µM, compound concentration 10 uM, replicate 1
[4] = 12 h, 10 µM, compound concentration 10 uM, replicate 2
[5] = 24 h, 1 µM, compound concentration 1 uM, replicate 1
[6] = 24 h, 1 µM, compound concentration 1 uM, replicate 2
[7] = 24 h, 10 µM, compound concentration 10 uM, replicate 1
[8] = 24 h, 10 µM, compound concentration 10 uM, replicate 2
[9] = 48 h, 1 µM, compound concentration 1 uM, replicate 1
[10] = 48 h, 1 µM, compound concentration 1 uM, replicate 2
[11] = 48 h, 10 µM, compound concentration 10 uM, replicate 1
[12] = 48 h, 10 µM, compound concentration 10 uM, replicate 2

N#Cc1cc(F)cc(-c2nc(-c3ccc(F)cn3)no2)c1
Population Apoptotic (%) [1]: 28%
Population Fragmented Nuclei (%) [1]: 21%
Population Healthy Nuclei (%) [1]: 63%
Population Hoechst High Intensity Objects (%) [1]: 0%
Population Membrane Permeable-Phenotype (%) [1]: 2%
Population Mitochondria Different-Phenotype (%) [1]: 5%
Population Mitotic Cells (%) [1]: 71%
Population Normal (%) [1]: 100%
Population Pyknosed Nuclei (%) [1]: 15%
Population Tubulin-Different-Phenotype (%) [1]: 22%
Total Cell Count [1]: 136
Population Apoptotic (%) [2]: 38%
Population Fragmented Nuclei (%) [2]: 32%
Population Healthy Nuclei (%) [2]: 37%
Population Hoechst High Intensity Objects (%) [2]: 6%
Population Membrane Permeable-Phenotype (%) [2]: 15%
Population Mitochondria Different-Phenotype (%) [2]: 6%
Population Mitotic Cells (%) [2]: 61%
Population Normal (%) [2]: 93%
Population Pyknosed Nuclei (%) [2]: 29%
Population Tubulin-Different-Phenotype (%) [2]: 48%
Total Cell Count [2]: 93
Population Apoptotic (%) [3]: 48%
Population Fragmented Nuclei (%) [3]: 15%
Population Healthy Nuclei (%) [3]: 67%
Population Hoechst High Intensity Objects (%) [3]: 1%
Population Membrane Permeable-Phenotype (%) [3]: 2%
Population Mitochondria Different-Phenotype (%) [3]: 5%
Population Mitotic Cells (%) [3]: 51%
Population Normal (%) [3]: 98%
Population Pyknosed Nuclei (%) [3]: 17%
Population Tubulin-Different-Phenotype (%) [3]: 23%
Total Cell Count [3]: 179
Population Apoptotic (%) [4]: 28%
Population Fragmented Nuclei (%) [4]: 42%
Population Healthy Nuclei (%) [4]: 32%
Population Hoechst High Intensity Objects (%) [4]: 8%
Population Membrane Permeable-Phenotype (%) [4]: 9%
Population Mitochondria Different-Phenotype (%) [4]: 12%
Population Mitotic Cells (%) [4]: 72%
Population Normal (%) [4]: 91%
Population Pyknosed Nuclei (%) [4]: 24%
Population Tubulin-Different-Phenotype (%) [4]: 36%
Total Cell Count [4]: 110
Population Apoptotic (%) [5]: 40%
Population Fragmented Nuclei (%) [5]: 19%
Population Healthy Nuclei (%) [5]: 68%
Population Hoechst High Intensity Objects (%) [5]: 2%
Population Membrane Permeable-Phenotype (%) [5]: 1%
Population Mitochondria Different-Phenotype (%) [5]: 3%
Population Mitotic Cells (%) [5]: 60%
Population Normal (%) [5]: 97%
Population Pyknosed Nuclei (%) [5]: 11%
Population Tubulin-Different-Phenotype (%) [5]: 18%
Total Cell Count [5]: 131
Population Apoptotic (%) [6]: 27%
Population Fragmented Nuclei (%) [6]: 39%
Population Healthy Nuclei (%) [6]: 38%
Population Hoechst High Intensity Objects (%) [6]: 7%
Population Membrane Permeable-Phenotype (%) [6]: 12%
Population Mitotic Cells (%) [6]: 72%
Population Normal (%) [6]: 92%
Population Pyknosed Nuclei (%) [6]: 22%
Population Tubulin-Different-Phenotype (%) [6]: 58%
Total Cell Count [6]: 88
Population Apoptotic (%) [7]: 70%
Population Fragmented Nuclei (%) [7]: 12%
Population Healthy Nuclei (%) [7]: 70%
Population Hoechst High Intensity Objects (%) [7]: 4%
Population Membrane Permeable-Phenotype (%) [7]: 0%
Population Mitochondria Different-Phenotype (%) [7]: 6%
Population Mitotic Cells (%) [7]: 29%
Population Normal (%) [7]: 95%
Population Pyknosed Nuclei (%) [7]: 16%
Population Tubulin-Different-Phenotype (%) [7]: 22%
Total Cell Count [7]: 170
Population Apoptotic (%) [8]: 35%
Population Fragmented Nuclei (%) [8]: 47%
Population Healthy Nuclei (%) [8]: 33%
Population Hoechst High Intensity Objects (%) [8]: 11%
Population Membrane Permeable-Phenotype (%) [8]: 5%
Population Mitochondria Different-Phenotype (%) [8]: 11%
Population Mitotic Cells (%) [8]: 65%
Population Normal (%) [8]: 88%
Population Pyknosed Nuclei (%) [8]: 18%
Population Tubulin-Different-Phenotype (%) [8]: 41%
Total Cell Count [8]: 120
Population Apoptotic (%) [9]: 61%
Population Fragmented Nuclei (%) [9]: 21%
Population Healthy Nuclei (%) [9]: 68%
Population Hoechst High Intensity Objects (%) [9]: 1%
Population Membrane Permeable-Phenotype (%) [9]: 0%
Population Mitochondria Different-Phenotype (%) [9]: 3%
Population Mitotic Cells (%) [9]: 38%
Population Normal (%) [9]: 98%
Population Pyknosed Nuclei (%) [9]: 9%
Population Tubulin-Different-Phenotype (%) [9]: 23%
Total Cell Count [9]: 137
Population Apoptotic (%) [10]: 50%
Population Fragmented Nuclei (%) [10]: 45%
Population Healthy Nuclei (%) [10]: 32%
Population Hoechst High Intensity Objects (%) [10]: 5%
Population Membrane Permeable-Phenotype (%) [10]: 3%
Population Mitochondria Different-Phenotype (%) [10]: 7%
Population Mitotic Cells (%) [10]: 50%
Population Normal (%) [10]: 94%
Population Pyknosed Nuclei (%) [10]: 22%
Population Tubulin-Different-Phenotype (%) [10]: 57%
Total Cell Count [10]: 85
Population Apoptotic (%) [11]: 84%
Population Fragmented Nuclei (%) [11]: 20%
Population Healthy Nuclei (%) [11]: 63%
Population Hoechst High Intensity Objects (%) [11]: 7%
Population Membrane Permeable-Phenotype (%) [11]: 0%
Population Mitochondria Different-Phenotype (%) [11]: 11%
Population Mitotic Cells (%) [11]: 16%
Population Normal (%) [11]: 92%
Population Pyknosed Nuclei (%) [11]: 16%
Population Tubulin-Different-Phenotype (%) [11]: 28%
Total Cell Count [11]: 162
Population Apoptotic (%) [12]: 50%
Population Fragmented Nuclei (%) [12]: 44%
Population Healthy Nuclei (%) [12]: 38%
Population Hoechst High Intensity Objects (%) [12]: 5%
Population Membrane Permeable-Phenotype (%) [12]: 15%
Population Mitochondria Different-Phenotype (%) [12]: 5%
Population Mitotic Cells (%) [12]: 50%
Population Normal (%) [12]: 94%
Population Pyknosed Nuclei (%) [12]: 17%
Population Tubulin-Different-Phenotype (%) [12]: 50%
Total Cell Count [12]: 110
